The species named for experiment [1] is Oryctolagus cuniculus. Briefly: Intrinsic activity at rabbit angiotensin […] receptor in aorta strips under exclusion of long wavelength UV light. Type of experiment: tissue-based. In outline:
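Intrinsic activity (αE) was determined with the rabbit aorta bioassay.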

Experiment [2] is filed under the species Oryctolagus cuniculus. Briefly: Relative binding affinity at rabbit angiotensin […] receptor in aorta strips under exclusion of long wavelength UV light relative to control. Type of experiment: tissue-based.
For experiment [3], the species on record is Oryctolagus cuniculus. Briefly: Agonist activity at rabbit angiotensin […] receptor in aorta strips assessed as peptide concentration required to produce 50% maximal response under exclusion of long wavelength UV light. In a few lines: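 Rabbit aorta contractile bioassay. […]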

Experiment [4] in a line: Antagonist activity at rabbit angiotensin […] receptor in aorta strips under exclusion of long wavelength UV light. It counts as tissue-based. To be noted: Oryctolagus cuniculus, read-out: pA2 (converted).

Non-standard residues stand in square brackets, D forms with d. Residues, ends and D or L forms follow the SMILES beside them. Phe(4-NO2) = N[C@@H](Cc1ccc([N+](=O)[O-])cc1)C(=O)O; Phe(3,5-I2,4-NH2) = Nc1c(I)cc(C[C@H](N)C(=O)O)cc1I; Phe(4-N3) = [N-]=[N+]=Nc1ccc(C[C@H](N)C(=O)O)cc1; Phe(4-N2+) = N#[N+]c1ccc(C[C@H](N)C(=O)O)cc1; Phe(4-NH2) = Nc1ccc(C[C@H](N)C(=O)O)cc1; Sar = CNCC(=O)O

The compound `CNCC(=O)N[C@@H](CCCNC(=N)N)C(=O)N[C@H](C(=O)N[C@@H](Cc1ccc(O)cc1)C(=O)N[C@H](C(=O)N[C@@H](Cc1cnc[nH]1)C(=O)N1CCC[C@H]1C(=O)N[C@@H](Cc1ccc([N+](=O)[O-])cc1)C(=O)O)C(C)C)C(C)C` displayed an Intrinsic activity in the experiment listed under Oryctolagus cuniculus [1] of 0.46. Besides, in the experiment listed under Oryctolagus cuniculus [2], the RBA came to 69%. For the same compound, in the experiment filed under Oryctolagus cuniculus [3], the pD2 turned out to be 9.07. Also, the Kb in experiment [4] was 0.372 nM.
`CNCC(=O)N[C@@H](CCCNC(=N)N)C(=O)N[C@H](C(=O)N[C@@H](Cc1ccc(O)cc1)C(=O)N[C@H](C(=O)N[C@@H](Cc1cnc[nH]1)C(=O)N1CCC[C@H]1C(=O)N[C@@H](Cc1cc(I)c(N)c(I)c1)C(=O)O)C(C)C)C(C)C`: in the experiment listed under Oryctolagus cuniculus [1], the Intrinsic activity is 0. The compound further displayed an RBA in the experiment listed under Oryctolagus cuniculus [2] of 118%. Moreover, the Kb in experiment [4] is 0.501 nM.
In the experiment filed under Oryctolagus cuniculus [1], `CNCC(=O)N[C@@H](CCCNC(=N)N)C(=O)N[C@H](C(=O)N[C@@H](Cc1ccc(O)cc1)C(=O)N[C@H](C(=O)N[C@@H](Cc1cnc[nH]1)C(=O)N1CCC[C@H]1C(=O)N[C@@H](Cc1ccc(N)cc1)C(=O)O)C(C)C)C(C)C` registered an Intrinsic activity of 1. The RBA in the experiment filed under Oryctolagus cuniculus [2] worked out at 37%. Besides, the pD2 in the experiment listed under Oryctolagus cuniculus [3] came out at 8.8.
The matching figures for `CNCC(=O)N[C@@H](CCCNC(=N)N)C(=O)N[C@H](C(=O)N[C@@H](Cc1ccc(O)cc1)C(=O)N[C@H](C(=O)N[C@@H](Cc1cnc[nH]1)C(=O)N1CCC[C@H]1C(=O)N[C@@H](Cc1ccc(N=[N+]=[N-])cc1)C(=O)O)C(C)C)C(C)C`: 1, 31% and 8.72.
The matching figures for `CNCC(=O)N[C@@H](CCCNC(=N)N)C(=O)N[C@H](C(=O)N[C@@H](Cc1ccc(O)cc1)C(=O)N[C@H](C(=O)N[C@@H](Cc1cnc[nH]1)C(=O)N1CCC[C@H]1C(=O)N[C@@H](Cc1ccc([N+]#N)cc1)C(=O)O)C(C)C)C(C)C`: 1, 13% and 8.33.
The compound `CNCC(=O)N[C@@H](CCCNC(=N)N)C(=O)N[C@H](C(=O)N[C@@H](Cc1ccc(O)cc1)C(=O)N[C@H](C(=O)N[C@@H](Cc1cnc[nH]1)C(=O)N1CCC[C@H]1C(=O)N[C@@H](Cc1ccccc1)C(=O)O)C(C)C)C(C)C` (H-[Sar]RVYVHPF-OH) gave an Intrinsic activity in the experiment filed under Oryctolagus cuniculus [1] of 1. Also, in the experiment listed under Oryctolagus cuniculus [3], the pD2 was 9.23.
Consider `CNCC(=O)N[C@@H](CCCNC(=N)N)C(=O)N[C@H](C(=O)N[C@@H](Cc1cc(I)c(N)c(I)c1)C(=O)N[C@H](C(=O)N[C@@H](Cc1cnc[nH]1)C(=O)N1CCC[C@H]1C(=O)N[C@@H](Cc1ccccc1)C(=O)O)C(C)C)C(C)C` (H-[Sar]RV[Phe(3,5-I2,4-NH2)]VHPF-OH), for which the Intrinsic activity in the experiment filed under Oryctolagus cuniculus [1] is 1. For the same compound, the RBA in the experiment filed under Oryctolagus cuniculus [2] stood at 2.7%. Besides, in the experiment filed under Oryctolagus cuniculus [3], the pD2 was found to be 7.68.
The matching figures for `CNCC(=O)N[C@@H](CCCNC(=N)N)C(=O)N[C@H](C(=O)N[C@@H](Cc1ccc([N+]#N)cc1)C(=O)N[C@H](C(=O)N[C@@H](Cc1cnc[nH]1)C(=O)N1CCC[C@H]1C(=O)N[C@@H](Cc1ccccc1)C(=O)O)C(C)C)C(C)C` (H-[Sar]RV[Phe(4-N2+)]VHPF-OH): 1, 0.66% and 7.05.
Consider `CNCC(=O)N[C@@H](CCCNC(=N)N)C(=O)N[C@H](C(=O)N[C@@H](Cc1ccc([N+]#N)cc1)C(=O)N[C@H](C(=O)N[C@@H](Cc1cnc[nH]1)C(=O)N1CCC[C@H]1C(=O)N[C@@H](Cc1ccc([N+]#N)cc1)C(=O)O)C(C)C)C(C)C` (H-[Sar]RV[Phe(4-N2+)]VHP[Phe(4-N2+)]-OH), for which the Intrinsic activity in the experiment filed under Oryctolagus cuniculus [1] worked out at 1. The compound also returned an RBA in the experiment listed under Oryctolagus cuniculus [2] of 1.3%. Further, the pD2 in the experiment listed under Oryctolagus cuniculus [3] was 7.36.
In the experiment filed under Oryctolagus cuniculus [1], `CNCC(=O)N[C@@H](CCCNC(=N)N)C(=O)N[C@H](C(=O)N[C@@H](Cc1ccc(N=[N+]=[N-])cc1)C(=O)N[C@H](C(=O)N[C@@H](Cc1cnc[nH]1)C(=O)N1CCC[C@H]1C(=O)N[C@@H](Cc1ccccc1)C(=O)O)C(C)C)C(C)C` (H-[Sar]RV[Phe(4-N3)]VHPF-OH) registered an Intrinsic activity of 0.75. In the experiment listed under Oryctolagus cuniculus [2], this compound displayed an RBA of 0.26%. For the same compound, the pD2 in the experiment filed under Oryctolagus cuniculus [3] is 6.65.
The matching figures for `CNCC(=O)N[C@@H](CCCNC(=N)N)C(=O)N[C@H](C(=O)N[C@@H](Cc1ccc(N=[N+]=[N-])cc1)C(=O)N[C@H](C(=O)N[C@@H](Cc1cnc[nH]1)C(=O)N1CCC[C@H]1C(=O)N[C@@H](Cc1ccc(N=[N+]=[N-])cc1)C(=O)O)C(C)C)C(C)C` (H-[Sar]RV[Phe(4-N3)]VHP[Phe(4-N3)]-OH): 0.8, 0.07% and 6.12.
In the experiment filed under Oryctolagus cuniculus [1], `CNCC(=O)N[C@@H](CCCNC(=N)N)C(=O)N[C@H](C(=O)N[C@@H](Cc1ccc(N)cc1)C(=O)N[C@H](C(=O)N[C@@H](Cc1cnc[nH]1)C(=O)N1CCC[C@H]1C(=O)N[C@@H](Cc1ccccc1)C(=O)O)C(C)C)C(C)C` (H-[Sar]RV[Phe(4-NH2)]VHPF-OH) came in with an Intrinsic activity of 1. The same compound yielded an RBA in the experiment listed under Oryctolagus cuniculus [2] of 15%. For the same compound, the pD2 in the experiment listed under Oryctolagus cuniculus [3] was 8.41.
The compound `CNCC(=O)N[C@@H](CCCNC(=N)N)C(=O)N[C@H](C(=O)N[C@@H](Cc1ccc(N)cc1)C(=O)N[C@H](C(=O)N[C@@H](Cc1cnc[nH]1)C(=O)N1CCC[C@H]1C(=O)N[C@@H](Cc1ccc(N)cc1)C(=O)O)C(C)C)C(C)C` (H-[Sar]RV[Phe(4-NH2)]VHP[Phe(4-NH2)]-OH) registered an Intrinsic activity in the experiment listed under Oryctolagus cuniculus [1] of 1. Also, the RBA in the experiment filed under Oryctolagus cuniculus [2] worked out at 8.7%. Further, the pD2 in the experiment listed under Oryctolagus cuniculus [3] came to 8.17.
`CNCC(=O)N[C@@H](CCCNC(=N)N)C(=O)N[C@H](C(=O)N[C@@H](Cc1ccc([N+](=O)[O-])cc1)C(=O)N[C@H](C(=O)N[C@@H](Cc1cnc[nH]1)C(=O)N1CCC[C@H]1C(=O)N[C@@H](Cc1ccccc1)C(=O)O)C(C)C)C(C)C` (H-[Sar]RV[Phe(4-NO2)]VHPF-OH) displayed an Intrinsic activity in the experiment filed under Oryctolagus cuniculus [1] of 0. The compound further had an RBA in the experiment filed under Oryctolagus cuniculus [2] of 0%.
Consider `CNCC(=O)N[C@@H](CCCNC(=N)N)C(=O)N[C@H](C(=O)N[C@@H](Cc1ccc([N+](=O)[O-])cc1)C(=O)N[C@H](C(=O)N[C@@H](Cc1cnc[nH]1)C(=O)N1CCC[C@H]1C(=O)N[C@@H](Cc1ccc([N+](=O)[O-])cc1)C(=O)O)C(C)C)C(C)C` (H-[Sar]RV[Phe(4-NO2)]VHP[Phe(4-NO2)]-OH), for which the Intrinsic activity in the experiment listed under Oryctolagus cuniculus [1] stood at 0.5. In addition, the RBA in the experiment filed under Oryctolagus cuniculus [2] is 0.06%. Besides, the pD2 in the experiment listed under Oryctolagus cuniculus [3] amounted to 6.02. Besides, the Kb in experiment [4] is 759 nM.

The values are drawn from ChEMBL document CHEMBL3272272, “Photoaffinity labeling of the angiotensin II receptor. 1. Synthesis and biological activities of the labeling peptides” (J Med Chem, 1978).
